Consider eight molecules from ChEMBL document CHEMBL3232952, “Bisphosphonate prodrugs: synthesis and biological evaluation in HuH7 hepatocarcinoma cells” (Eur J Med Chem, 2014).

Calls of active or inactive are those of the source. No cut-off for these calls is given here.

Data set [1] is described as follows: Cytotoxicity against human HuH7 cells at 10 uM to 1 mM after 144 hrs by MTT assay. The data set is classed as functional, Huh-7. A digest of the protocol:
(§1)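 MTT assay. HuH7 cells were seeded at 5x10⁴/well and grown 24 h in complete medium, then switched to 2% FCS medium containing compound (10⁻⁶–10⁻³ M) for 144 h. Cells were washed with PBS, given MTT (2 mg/mL) for 4 h at 37 °C, and formazan was dissolved in DMSO. OD was read at 570 nm. Mean ± SD of three independent experiments.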

Data set [2] deals with Huh-7. Nature of the data set: Cytotoxicity against human HuH7 cells at 1 mM after 144 hrs by MTT assay in presence of IBMX. The data set is classed as functional, cell-based. A digest of the protocol: (§2)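 MTT viability assay with the cells pretreated with IBMX (1 mM) before compound addition; the pretreatment time is given as 30 min in Methods and 1 h in the legend. Then 144 h exposure in 2% FCS medium, MTT (2 mg/mL) for 4 h at 37 °C, DMSO solubilisation and OD read at 570 nm. Mean ± SD of three independent experiments.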

Data set [3] concerns Huh-7. Nature of the data set: (§3) Cytotoxicity against human HuH7 cells after 144 hrs by MTT assay. The data set is classed as functional, cell-based. Put shortly: as §1
Data set [4] can be described thus: as §3. It is filed as functional, cell-based. Conditions: Huh-7, 144 h. A digest of the protocol: as §1
Data set [5] in a line: Cytotoxicity against human HuH7 cells at 250 uM after 144 hrs by MTT assay. Conditions: Huh-7, 144 h. It is filed as functional. Put shortly:
as §1

The nature of data set [6]: Cytotoxicity against human HuH7 cells at 1 mM after 144 hrs by MTT assay. The data set is classed as cell-based. Conditions: huh-7, 144 h, 1000 µM. Put shortly: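 HuH7 cells plated at 5x10⁴ cells/well in complete medium for 24 h, then switched to 2% FCS medium with bisphosphonate (10^-6 to 10^-3 M range) for 144 h. PBS wash, then MTT (2 mg/mL) 4 h at 37 °C, formazan dissolved in DMSO, OD read at 570 nm. Mean ± SD of three independent experiments.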

Data set [7] is described as follows: Antimigratory activity against human HuH7 cells at 100 uM after 24 hrs relative to control. The data set is classed as functional. Conditions: Huh-7, 24 h. Put shortly: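 Migration chambers with the insert undersides coated overnight at 4 °C with fibronectin (100 µg/mL). 2.5 × 10⁵ HuH7 cells were placed in the upper chamber with 100 µM compound, with HGF (20 ng/mL) in the lower chamber. After 24 h, non-migrated cells were scraped off, and cells on the lower face were fixed, stained and counted. Results are % of control set at 100%; triplicate.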

The subject of data set [8] is Huh-7. The data set is described as follows: Induction of apoptosis in human HuH7 cells after 144 hrs by Annexin V/propidium iodide staining-based FACS analysis. It is filed as functional, cell-based. Put shortly:
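HuH7 cells were exposed to compound for 144 h, then treated and untreated cells were stained with Annexin V and PI. Flow cytometry scored early apoptosis as Ann V⁺/PI⁻ and late apoptosis as Ann V⁺/PI⁺.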

Data set [9] deals with Huh-7. The data set is described as follows: Cytotoxicity against human HuH7 cells at 400 uM after 144 hrs by MTT assay in presence of IBMX. The data set is classed as functional, cell-based. Put shortly:
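HuH7 cells pretreated with IBMX (1 mM) before bisphosphonate was added. Cells were seeded at 5x10⁴ cells/well and held 24 h in complete medium, then exposed 144 h to compound in 2% FCS medium. Read-out by MTT (2 mg/mL, 4 h, 37 °C), DMSO solubilisation, OD 570 nm. Mean ± SD of three independent experiments.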

Data set [10] in a line: (§4) Antiinvasive activity against human HuH7 cells at 100 uM after 24 hrs by matrigel assay relative to control. It is filed as functional, Huh-7. Put shortly:
(§5)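 Boyden chambers with 8 µm-pore filters coated with Matrigel. 2.5 × 10⁵ HuH7 cells were seeded in the upper well with 100 µM compound. HGF (20 ng/mL) in the lower chamber served as chemoattractant. After 24 h, non-invaded cells were wiped off, and filters were methanol-fixed and haematoxylin-stained. Cells on the lower surface were counted in 10 fields, expressed as % of control; mean ± SD of three independent experiments.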

The nature of data set [11]: Cell cycle arrest in human HuH7 cells assessed as accumulation at G1 phase after 144 hrs by […]propidium iodide staining-based FACS analysis. It is filed as functional. Conditions: Huh-7.
The test system of data set [12] is Serum. Nature of the data set: Stability in human serum assessed as [31P] NMR chemical shift after 3 days by [31P]NMR spectroscopy. The data set is classed as ADME, cell-free. Conditions: 72 h.
Data set [13] in a line: Stability in human HuH7 cell extract assessed as compound remaining by measuring [31P] NMR chemical shift at 0.5 mM after 5 days by [31P]NMR spectroscopy. Conditions: huh-7, 120 h, 500 µM. It is filed as ADME, cell-based.
Data set [14] can be described thus: Stability of the compound in cell culture medium assessed as [31P] NMR chemical shift after 3 days by [31P]NMR spectroscopy. It is filed as physicochemical. Conditions: 72 h.
Data set [15] is described as follows: Drug metabolism in human HuH7 cell extract assessed as phosphorylated metabolite formation by measuring [31P] NMR chemical shift at 0.5 mM after 5 days by [31P]NMR spectroscopy. It is filed as ADME, cell-based. Conditions: huh-7, 120 h, 500 µM.
Data set [16] can be described thus: Stability of the compound in D2O assessed as [31P] NMR chemical shift after 1 day by [31P]NMR spectroscopy. It is filed as physicochemical. Conditions: 24 h.
Data set [17] can be described thus: Stability of the compound in cell culture medium assessed as [31P] NMR chemical shift after 5 days by [31P]NMR spectroscopy. The data set is classed as physicochemical. Conditions: 120 h.
Data set [18] in a line: Stability of the compound in cell culture medium assessed as [31P] NMR chemical shift after 1 day by [31P]NMR spectroscopy. The data set is classed as physicochemical. Conditions: 24 h.
A short description of data set [19]: Stability of the compound in D2O assessed as [31P] NMR chemical shift after 3 days by [31P]NMR spectroscopy. Conditions: 72 h. It is filed as physicochemical.
For data set [20], the system named is Huh-7. The data set is described as §4. The data set is classed as functional. Put shortly: as §5
In data set [21] the test system is Huh-7. Nature of the data set: Cytotoxicity against human HuH7 cells at 125 uM after 144 hrs by MTT assay in presence of IBMX. It is filed as functional, cell-based. A digest of the protocol: as §2
Data set [22] relates to Serum. Nature of the data set: Stability in human serum assessed as [31P] NMR chemical shift after 5 days by [31P]NMR spectroscopy. Conditions: 120 h. It is filed as ADME, cell-free.
Data set [23] has as its system Serum. Nature of the data set: Stability in human serum assessed as [31P] NMR chemical shift after 1 day by [31P]NMR spectroscopy. Conditions: 24 h. The data set is classed as ADME, cell-free.
A short description of data set [24]: Stability of the compound in D2O assessed as [31P] NMR chemical shift after 5 days by [31P]NMR spectroscopy. Conditions: 120 h. It is filed as physicochemical.

On to `O=P(O)(O)C(O)(c1ccccc1)P(=O)(O)O`, for which the “inhibition (INH)” value in data set [1] is given as 15%. Besides, the outcome in data set [2] was Active.
With `O=P(O)(Oc1ccccc1)C(O)(c1ccccc1)P(=O)(O)Oc1ccccc1` (stereo not given), the inhibition result in data set [3] was “Dose-dependent effect”. In data set [4], this molecule yielded an IC50 of 555 µM. Further, the outcome in data set [2] was inactive.
With `O=P(O)(O)C(O)(c1ccc(Br)cc1)P(=O)(O)Oc1ccccc1` (stereo not given), in data set [3], the inhibition entry was “Dose-dependent effect”. This molecule also yielded a 50% inhibitory concentration (IC50) in data set [4] of 100 µM. Moreover, the inhibition at 250 µM in [5] came to 80%.
`COP(=O)(O)C(O)(c1ccc(Br)cc1)P(=O)(O)OC` (stereo not given): the “inhibition (INH)” value in data set [1] is 15%.
On to `CC(C)Cn1c(=O)n(C)c(=O)c2[nH]cnc21` [ISOBUTYLMETHYLXANTHINE], for which the Activity entry in [6] is given as “Non-toxic”.
The molecule `O=P(O)(O)C(O)(c1ccc(Br)cc1)P(=O)(O)O` came in with an inhibition at 100 µM in data set [7] of 95%. In addition, the result in [8] and in data set [9] was Active. Besides, in data set [3], the inhibition entry was “Dose-dependent effect”. For the same molecule, 440 µM corresponded to half-maximal inhibition in data set [4] (IC50). Also, the Activity in data set [10] was determined as 40%; in [11], 58%.
Take `O.O=P(O)(O)C(O)(Cn1ccnc1)P(=O)(O)O` [ZOLEDRONIC ACID]: testing at 100 µM in [7] gave an inhibition of 72%. This molecule gave a half-maximal inhibitory concentration (IC50) in data set [4] of 60 µM. Besides, in data set [10], the Activity was found to be 54%. The same molecule had an inhibition at 250 µM in [5] of 80%.
Turning to `O=P(O)(Oc1ccccc1)C(O)(c1ccc(Br)cc1)P(=O)(O)Oc1ccccc1` (stereo not given), the Stability in data set [12] amounted to 12.65 ppm; in [13], 12.09 ppm; in [14], 12.83 ppm; in data set [16], 12.8 ppm; in data set [17] it was 12.83 ppm; in data set [18] it was 12.85 ppm. The Stability in data set [19] is listed as 12.78 ppm; in data set [22], 12.8 ppm; in data set [23], 12.85 ppm; in data set [24], 12.8 ppm. In addition, in data set [7], at 100 µM the inhibition was 68%. The result in [8] was Active. In addition, the Drug metabolism entry in data set [15] is “metabolite_detected”. Further, the inhibition entry in data set [3] is “Dose-dependent effect”. Besides, half-maximal inhibition in data set [4] (IC50) required 125 µM. The outcome in data set [20] and in [21] was inactive. Moreover, in [5], the inhibition at 250 µM stood at 80%. The Activity in data set [11] is 58%.
